# Columns and labels:
# [1] = molecular target: calf intestine alkaline phosphatase (CIAP); test: Alkaline phosphatase inhibition, spectrophotometric p-NPP assay; type: biochemical; settings: read-out: Ki ± SEM CIAP; pH 9.5, p-NPP substrate, SEM of 3 experiments
# Method in brief: (§1)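 Commercial enzyme (calf-intestinal CIAP; TNAP) diluted in pH 9.5 buffer of 50 mM Tris–HCl, 5 mM MgCl2, 0.1 mM ZnCl2 and 50% glycerol. Test compound was preincubated with enzyme in glycerol-free buffer at 37 °C for 10 min. 0.5 mM p-NPP solution was added, incubated 30 min, and p-nitrophenolate read at 405 nm. Screen at 0.1 mM used levamisole (TNAP) or L-phenylalanine (CIAP) as standards. Ki came from 3-fold serial dilutions, run in triplicate.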
# [2] = molecular target: T1, tissue non-specific alkaline phosphatase (TNAP) (Homo sapiens, UniProt P05186); test: as above; type: biochemical; settings: for Ki: read-out: Ki ± SEM TNAP, pH 9.5, p-NPP substrate, SEM of 3 experiments
# T1 sequence (P05186 18-524): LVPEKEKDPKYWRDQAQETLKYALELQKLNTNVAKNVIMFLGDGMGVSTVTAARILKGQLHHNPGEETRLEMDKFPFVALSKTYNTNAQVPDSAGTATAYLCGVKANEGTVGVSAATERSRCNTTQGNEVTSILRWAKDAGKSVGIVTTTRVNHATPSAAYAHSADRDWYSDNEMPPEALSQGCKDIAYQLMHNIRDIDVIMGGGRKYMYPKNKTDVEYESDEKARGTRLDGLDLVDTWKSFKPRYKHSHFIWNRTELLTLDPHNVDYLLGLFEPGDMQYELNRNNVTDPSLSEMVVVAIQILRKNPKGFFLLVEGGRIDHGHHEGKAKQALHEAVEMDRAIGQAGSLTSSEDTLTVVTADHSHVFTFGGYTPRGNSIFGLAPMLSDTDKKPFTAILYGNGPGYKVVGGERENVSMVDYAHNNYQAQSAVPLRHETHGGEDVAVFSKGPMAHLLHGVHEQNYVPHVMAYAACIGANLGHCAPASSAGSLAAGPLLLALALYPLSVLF
# Method in brief: as §1
# HeLa cells = test: Cytotoxicity by sulforhodamine B; type: cell-based, human; settings: for Percent inhibition ± SEM at 0.1 μM on Hela cells / Percent inhibition ± SEM at 1 μM on Hela cells / Percent inhibition ± SEM at 10 μM on Hela cells: up to 48 h
# Method in brief: (§2)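 HeLa or vero cells were grown in RPMI-1640 with 2 mM L-glutamine, penicillin/streptomycin and 10% FBS at 37 °C, 5% CO2. Cells were seeded at 10^4 per well for 24 h, then exposed to 10, 1 or 0.1 μM test compound for up to 48 h, with vincristine and medium controls. Cells were fixed with cold TCA for 1 h and stained 30 min with 0.4% SRB in 1% acetic acid. Dye was solubilised in 10 mM Tris base and read at 490 nm minus 630 nm. Three experiments were run, each in triplicate.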
# vero cells = test: Cytotoxicity by sulforhodamine B; type: cell-based; settings: for Percent inhibition ± SEM at 10 μM on vero cells: up to 48 h
# Method in brief: as §2
Compound,Ki [1] [nM],Ki [2] [nM],Percent inhibition ± SEM at 0.1 μM on Hela cells (HeLa cells) [%],Percent inhibition ± SEM at 1 μM on Hela cells (HeLa cells) [%],Percent inhibition ± SEM at 10 μM on Hela cells (HeLa cells) [%],Percent inhibition ± SEM at 10 μM on vero cells (vero cells) [%],"inhibition at 10 µM (HeLa cells; Homo sapiens, HeLa, 48 h, read-out: Percent inhibition ± SEM at 10 μM on Hela cells) [%]","inhibition at 10 µM (vero cells; Chlorocebus sabaeus, Vero, 48 h, read-out: Percent inhibition ± SEM at 10 μM on vero cells) [%]",inhibition at 100 µM ([2]; read-out: Percent inhibition of TNAP) [%]
Na6[V10O28]·18H2O,79.1 ± 2.3,169 ± 21,49 ± 11,57 ± 13,66 ± 15,16 ± 3,–,–,–
"CC[C@]1(O)C[C@H]2CN(CCc3c([nH]c4ccccc34)[C@@](C(=O)OC)(c3cc4c(cc3OC)N(C=O)[C@H]3[C@@](O)(C(=O)OC)[C@H](OC(C)=O)[C@]5(CC)C=CCN6CC[C@]43[C@@H]65)C2)C1 [VCN, vincristine, reference compound]",–,–,–,–,–,–,72 ± 7,10 ± 4,–
"c1ccc([C@H]2CN3CCSC3=N2)cc1 [Levamisole, reference compound]",–,–,–,–,–,–,–,–,71
Na6[TeW6O24]·22H2O,520 ± 13,45.4 ± 11.3,53 ± 12,62 ± 10,69 ± 10,16 ± 8,–,–,–
(NH4)14[NaP5W30O110]·31H2O,921 ± 6,1110 ± 36,54 ± 6,62 ± 13,74 ± 10,15 ± 6,–,–,–

# — article PMC5598103 (Toxicology Reports, 2014)
